Results taken from ChEMBL document CHEMBL1127530 (J Med Chem, 1994).

Assays:
ANN-1 = assay: Cytotoxic effect on v-abl transformed murine ANN-1 cells; assay type: functional, cell-based; settings: Mus musculus
Procedure, shortened: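 Abelson virus-transformed ANN-1 murine fibroblasts expressing the gag-abl tyrosine kinase, 2 × 10^4 cells in DMEM with 10% fetal calf serum; compounds in DMF or DMSO, final solvent ≤0.5% v/v. Value is the mean of two determinations.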

MCF7 = assay: Cytotoxic effect on MCF-7 human breast carcinoma cells; assay type: functional, cell-based
WiDr = assay: Cytotoxic effect on WiDr human colon cells; assay type: functional, cell-based
NIH3T3 = assay: Cytotoxic effect on 3T3 cells; assay type: functional, cell-based; settings: Mus musculus
Procedure, shortened: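 3T3 parental fibroblasts, 2 × 10^4 cells in DMEM with 10% fetal calf serum; compounds dissolved or suspended in DMF or DMSO, final solvent ≤0.5% v/v. Value is the mean of two determinations.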

[1] = target: Epidermal growth factor receptor (Homo sapiens) (UniProt P00533); settings: A-431, 150 uM
Sequence of Epidermal growth factor receptor (Homo sapiens) (P00533 whole entry): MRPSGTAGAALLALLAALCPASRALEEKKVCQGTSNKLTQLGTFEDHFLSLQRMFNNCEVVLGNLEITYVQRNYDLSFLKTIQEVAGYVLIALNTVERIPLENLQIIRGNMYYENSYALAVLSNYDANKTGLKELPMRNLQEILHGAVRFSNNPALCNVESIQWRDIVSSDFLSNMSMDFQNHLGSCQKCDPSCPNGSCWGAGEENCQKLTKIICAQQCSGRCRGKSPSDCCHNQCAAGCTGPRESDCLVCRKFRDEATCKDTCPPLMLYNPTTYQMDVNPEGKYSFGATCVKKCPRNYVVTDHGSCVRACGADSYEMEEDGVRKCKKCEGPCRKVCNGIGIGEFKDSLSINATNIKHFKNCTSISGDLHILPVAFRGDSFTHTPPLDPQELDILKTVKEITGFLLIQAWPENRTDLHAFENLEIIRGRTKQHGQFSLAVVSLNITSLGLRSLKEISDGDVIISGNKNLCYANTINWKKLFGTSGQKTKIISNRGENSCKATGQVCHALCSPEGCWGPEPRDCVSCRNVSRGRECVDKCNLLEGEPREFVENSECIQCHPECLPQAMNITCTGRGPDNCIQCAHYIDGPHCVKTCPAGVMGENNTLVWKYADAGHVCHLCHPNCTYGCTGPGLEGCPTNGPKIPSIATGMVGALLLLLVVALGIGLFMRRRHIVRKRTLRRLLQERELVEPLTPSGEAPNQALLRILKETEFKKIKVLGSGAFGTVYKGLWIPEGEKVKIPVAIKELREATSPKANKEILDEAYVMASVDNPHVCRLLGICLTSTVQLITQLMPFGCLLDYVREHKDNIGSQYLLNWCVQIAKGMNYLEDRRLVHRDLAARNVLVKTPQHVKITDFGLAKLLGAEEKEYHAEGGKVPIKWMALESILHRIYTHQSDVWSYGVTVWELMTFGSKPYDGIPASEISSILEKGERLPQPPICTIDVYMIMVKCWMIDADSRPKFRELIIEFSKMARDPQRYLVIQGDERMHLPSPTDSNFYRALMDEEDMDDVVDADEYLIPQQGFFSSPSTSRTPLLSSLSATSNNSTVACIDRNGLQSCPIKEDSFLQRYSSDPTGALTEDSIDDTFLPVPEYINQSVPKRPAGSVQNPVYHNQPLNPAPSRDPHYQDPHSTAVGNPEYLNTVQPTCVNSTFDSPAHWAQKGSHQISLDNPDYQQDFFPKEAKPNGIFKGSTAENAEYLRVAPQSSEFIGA

HFF [2] = assay: (§1) Inhibition of EGF-induced mitogenesis in human foreskin fibroblasts; assay type: functional, cell-based
HFF [3] = assay: Inhibition of PDGF-induced mitogenesis in human foreskin fibroblasts; assay type: functional, cell-based
HFF [4] = assay: as §1; assay type: functional, cell-based; remark: listed apart in the source

Q: How did the IC50 (ANN-1) turn out when `Oc1ccc(-c2nc3cc(O)c(O)cc3s2)cc1O` was run?
A: The IC50 was 32 µM.

Q: What about the IC50 (MCF7) of the same compound?
A: The IC50 was 5.1 µM.

Q: And the IC50 (WiDr)?
A: Its IC50 is 34.2 µM.

Q: What about the IC50 (NIH3T3) of the same compound?
A: The IC50 was 56.5 µM.

Q: What about the inhibition [1] of the same compound?
A: Its inhibition is 38%.

Q: For `Oc1cc(O)c2nc(-c3ccc(O)c(O)c3)sc2c1`, which IC50 (ANN-1) is on record?
A: The IC50 was 58.5 µM.

Q: And the IC50 (MCF7)?
A: The IC50 was 41.3 µM.

Q: What about the IC50 (HFF [2]) of the same compound?
A: The IC50 was 7 µM.

Q: What about the IC50 (WiDr) of the same compound?
A: Its IC50 is 47.7 µM.

Q: What about the IC50 (HFF [3]) of the same compound?
A: Its IC50 is 68 µM.

Q: And the IC50 (NIH3T3)?
A: The IC50 was 47 µM.

Q: And the IC50 (HFF [4])?
A: Its IC50 is 9 µM.

Q: With `Oc1cccc(-c2nc3ccc(O)cc3s2)c1` as the compound, how does the IC50 (ANN-1) read?
A: The IC50 was 17 µM.

Q: And the IC50 (MCF7)?
A: Its IC50 is 2.7 µM.

Q: And the IC50 (WiDr)?
A: The IC50 was 18.3 µM.

Q: What about the IC50 (NIH3T3) of the same compound?
A: Its IC50 is 30.5 µM.

Q: With `CC/C(=C(/CC)c1ccc(O)cc1)c1ccc(O)cc1` [DIETHYLSTILBESTROL] as the compound, how does the IC50 (ANN-1) read?
A: Its IC50 is 3 µM.

Q: What about the IC50 (MCF7) of the same compound?
A: The IC50 was 5 µM.

Q: And the IC50 (NIH3T3)?
A: The IC50 was 2.5 µM.

Q: How did the IC50 (ANN-1) turn out when `O=c1c(-c2ccc(O)cc2)coc2cc(O)cc(O)c12` [GENISTEIN] was run?
A: Its IC50 is 8 µM.

Q: What about the IC50 (MCF7) of the same compound?
A: The IC50 was 15.1 µM.

Q: What about the IC50 (WiDr) of the same compound?
A: The IC50 was 27.7 µM.

Q: And the IC50 (NIH3T3)?
A: The IC50 was 24 µM.

Q: How did the IC50 (ANN-1) turn out when `Oc1ccc(-c2nc3ccc(O)cc3s2)cc1` was run?
A: Its IC50 is 13.5 µM.

Q: What about the IC50 (MCF7) of the same compound?
A: Its IC50 is 25 µM.

Q: And the IC50 (HFF [2])?
A: Its IC50 is 13 µM.

Q: What about the IC50 (WiDr) of the same compound?
A: Its IC50 is 67.2 µM.

Q: And the IC50 (HFF [3])?
A: Its IC50 is 14 µM.

Q: What about the IC50 (NIH3T3) of the same compound?
A: The IC50 was 11 µM.

Q: And the IC50 (HFF [4])?
A: The IC50 was 6.5 µM.

Q: What about the inhibition [1] of the same compound?
A: The inhibition was 42%.

Q: `Oc1ccc(-c2nc3c(O)cc(O)cc3s2)cc1` was tested. Which IC50 (ANN-1) did it give?
A: Its IC50 is 21.5 µM.

Q: And the IC50 (MCF7)?
A: Its IC50 is 33.3 µM.

Q: And the IC50 (HFF [2])?
A: The IC50 was 7 µM.

Q: What about the IC50 (WiDr) of the same compound?
A: The IC50 was 31.2 µM.

Q: And the IC50 (HFF [3])?
A: Its IC50 is 20 µM.

Q: And the IC50 (NIH3T3)?
A: Its IC50 is 20 µM.

Q: And the IC50 (HFF [4])?
A: The IC50 was 16 µM.

Q: `Oc1ccc(-c2nc3cc(O)ccc3s2)cc1` was tested. Which IC50 (ANN-1) did it give?
A: Its IC50 is 25.5 µM.

Q: And the IC50 (MCF7)?
A: Its IC50 is 41.4 µM.

Q: And the IC50 (WiDr)?
A: The IC50 was 62.2 µM.

Q: And the IC50 (NIH3T3)?
A: Its IC50 is 25 µM.

Q: For `Oc1ccc(-c2nc3cc(O)c(O)cc3s2)cc1`, which IC50 (ANN-1) is on record?
A: Its IC50 is 9 µM.

Q: And the IC50 (MCF7)?
A: The IC50 was 8.4 µM.

Q: What about the IC50 (WiDr) of the same compound?
A: The IC50 was 24.7 µM.

Q: And the IC50 (NIH3T3)?
A: Its IC50 is 13.5 µM.

Q: What does the source list for `Oc1ccc2nc(-c3ccc(O)c(O)c3)sc2c1`?
A: IC50 (ANN-1): 5.5 µM; IC50 (MCF7): 17.6 µM; IC50 (WiDr): 23 µM; IC50 (NIH3T3): 6 µM

Q: What does the source list for `O=c1c(O)c(-c2ccc(O)c(O)c2)oc2cc(O)cc(O)c12` [QUERCETIN]?
A: IC50 (ANN-1): 32.5 µM; IC50 (MCF7): 24 µM; IC50 (WiDr): 40.2 µM; IC50 (HFF [3]): 100 µM; IC50 (NIH3T3): 39.5 µM

Q: What does the source list for `Oc1ccc(-c2nc3ccccc3s2)cc1`?
A: IC50 (ANN-1): 77 µM; IC50 (MCF7): 27 µM; IC50 (WiDr): 68.7 µM; IC50 (NIH3T3): 71.5 µM

Q: Which results are given for `Oc1ccc2nc(-c3ccccc3)sc2c1`?
A: IC50 (ANN-1): 71 µM; IC50 (MCF7): 27.3 µM; IC50 (WiDr): 45.2 µM; IC50 (NIH3T3): 79.5 µM
